Results published in ChEMBL document CHEMBL1124602, “Diethylstilbestrol-linked cytotoxic agents: synthesis and binding affinity for estrogen receptors” (J Med Chem, 1989).
The source made the active and inactive calls. The calls are words filed in the database; no cut-off is given here.

Tests used:
[1] = molecular target: T1, Estrogen receptor (Rattus norvegicus) (UniProt P06211+Q62986); assay: Relative binding affinity (RBA) for estrogen receptor of rat uterine cytosol compared to [3H]estradiol; format: protein assay
Method in brief: (§1)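 Competitive binding: rat uterine cytosol incubated 30 min at 18 °C with 5 × 10⁻⁹ [³H]estradiol, alone or with increasing competitor (10⁻⁹ to 10⁻⁵ M). Unlabeled estradiol serves as the reference competitor for relative binding affinity.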

[2] = molecular target: T1, Estrogen receptor (Rattus norvegicus); assay: Relative binding affinity (RBA) for estrogen receptor in rat uterine cytosol compared to [3H]estradiol; No binding; conditions: Uterus; method in brief: as §1

relative binding affinity (RBA) [1]	relative binding affinity (RBA) [2]	Structure (SMILES)
1.5		CC[C@@H](c1ccc(O)cc1)[C@H](CCCCI)c1ccc(O)cc1
1		CC[C@@H](c1ccc(O)cc1)[C@H](CCCC(=O)N(CC)CC)c1ccc(O)cc1
3		CC[C@@H](c1ccc(O)cc1)[C@H](CCCCCl)c1ccc(O)cc1
10		CCCC[C@H](c1ccc(O)cc1)[C@@H](CC)c1ccc(O)cc1
	inactive	CC[C@@H](c1ccc(O)cc1)[C@H](CCCN[C@H]1C[C@H](O[C@H]2C[C@](O)(C(C)=O)Cc3c(O)c4c(c(O)c32)C(=O)c2c(OC)cccc2C4=O)O[C@@H](C)[C@H]1O)c1ccc(O)cc1
0.3		CC[C@@H](c1ccc(O)cc1)[C@H](CCCC(=O)Oc1ccc(Cl)cc1)c1ccc(O)cc1
0.2		CCCCCCCC[C@H](c1ccc(O)cc1)[C@@H](CC)c1ccc(O)cc1
1.8		CC[C@@H](c1ccc(O)cc1)[C@H](CCCCOS(C)(=O)=O)c1ccc(O)cc1
0.3		CC[C@@H](c1ccc(O)cc1)[C@H](CCCC(=O)Oc1c(Cl)c(Cl)c(Cl)c(Cl)c1Cl)c1ccc(O)cc1
1.5		CC[C@@H](c1ccc(O)cc1)[C@H](CCCCO)c1ccc(O)cc1
0.1		CC[C@@H](c1ccc(O)cc1)[C@H](CCCC(=O)O)c1ccc(O)cc1
1.2		CCOCCCC[C@H](c1ccc(O)cc1)[C@@H](CC)c1ccc(O)cc1
1		CC[C@@H](c1ccc(O)cc1)[C@H](CCCCOC(=O)NCCCl)c1ccc(O)cc1
